In ChEMBL document CHEMBL4513216, “Probing the Open Global Health Chemical Diversity Library for Multistage-Active Starting Points for Next-Generation Antimalarials” (ACS Infect Dis, 2020):

Assay: Toxicity liver stage against HepG2, at 10uM
Assay type: cell-based
Design: test concentration 10 uM, cell line HepG2-A16-CD81EGFP
Settings: human, HepG2-A16-CD81EGFP cells; read-out: INHIBITION
Procedure, shortened: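 Uninfected HepG2-A16-CD81EGFP cells, 3 × 10^3 per well, 1536-well, plated on prespotted compound at 10 μM final, parasite-free screening media added to match infected plates; puromycin 10 μM positive, DMSO 0.5% negative; run in parallel with 48 h PbLuc assay at 37 °C, 5% CO2; viability by CellTiter-Glo luminescence, normalized to controls.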

SMILES	cytotoxicity at 10 µM
COc1ccccc1COCC(O)CN(C)Cc1cccc(Cl)c1 (configuration not stated)	-1.28%
CC(=O)N1CCC(N2CCOC[C@H]2c2nc(C(C)(C)C)c[nH]2)CC1	6.51%
CCOCc1nc(N2CCOCC2)sc1C(=O)NCCCc1ccco1	-87.3%
Cc1ccn(CCC(=O)NC(C)Cc2ccco2)n1 (configuration not stated)	-4.1%
O=C1c2cccnc2OC(CN2CCOCC2)CN1CC1CC1 (configuration not stated)	-6.17%
COc1ccc2c(ccn2CCC(=O)NCCCC(=O)O)c1	5.7%
COC(=O)[C@@H](NC(=O)c1snnc1-c1ccc(OC)cc1)C(C)C	4.96%
O=C(c1cnn2c1OCCC2)N1CCN(C(=O)C2CCCO2)CC1 (configuration not stated)	-6.19%
O=C([C@H]1COC[C@H]2CN(CC3CCC3)C[C@H]21)N1CCOCC1	17.3%
Cc1cc(CN2C[C@@H]3COC[C@]3(c3nnc(C)o3)C2)no1	-2.11%
Cn1nc(CNC(=O)c2nc3ccccc3s2)c2c1CCOC2	-3.16%
Cc1ncsc1CN1C[C@@H](OCC2CC2)[C@H]2OCCC[C@H]21	-9.76%
CCNC(=O)c1nc2c(s1)CCCN2S(C)(=O)=O	-12.6%
CCn1nc(C)c2nnn(CC(=O)Nc3cccc(Cl)c3)c(=O)c21	4.47%
CC(C)(C)C(=O)NCCc1cc2nc(-c3ccncc3)ccn2n1	6.66%
COc1ccc2c(c1)CC(C1CCOCC1)N(C(=O)c1cnccn1)C2 (configuration not stated)	5.21%
CC(=O)N1CCCC(C(=O)c2cnn(-c3ccc(F)cc3)c2N)C1 (configuration not stated)	5.82%
O=C(Cn1cc(Cl)cn1)N1CCCC(c2cc3ccccc3cn2)C1 (configuration not stated)	-27.3%
Cc1cccnc1CN1CC[C@@](C)(O)[C@H](Oc2ccccc2)C1	-9.11%
CC1CCN(C(=O)c2cnc(CC3CCCN(C)C3)cn2)CC1 (configuration not stated)	-11.7%
Cc1cc(-c2cnc(NCc3ccccn3)nc2C(C)C)on1	-1.51%

SMILES	cytotoxicity at 10 µM
COCC(=O)N1CCCC1c1cccc(Cc2ccccc2F)n1 (configuration not stated)	-37.7%
CC(O)c1cn(Cc2ccc(Cl)cc2)nn1 (configuration not stated)	8.75%
O=S(=O)(c1ccc(F)cc1Cl)N1CCCC1c1ccncc1 (configuration not stated)	-7.95%
Cc1ccnc2c1NC(=O)CN2C(=O)CCc1ccccc1	-20.1%
CCOc1c(F)cccc1C(=O)N(C)CCc1ccccn1	18.6%
O=C(C(c1ccccc1)S(=O)(=O)c1ccccn1)N1CCCCC1 (configuration not stated)	5.7%
CC(C)c1ncc(C(=O)N(C)c2ccc(Br)cn2)s1	9.12%
CCN(CC)C(CNC(=O)CCc1nc(C(C)C)no1)c1ccco1 (configuration not stated)	5.91%
CCC(CC)C(=O)NCc1c(C)nn(C)c1N1CCCN(C)CC1	0.295%
CCOC(=O)C1CCCN(Cc2cc(C#N)n(C)c2C)C1 (configuration not stated)	0.0308%
O=C(COC1CCCC1)N1CCCC1c1noc(C2CC2)n1 (configuration not stated)	11%
Cc1ccc(CN(C(=O)NCc2nnc3n2CCCCC3)C2CC2)o1	9.35%
Cc1ccc(NCCNC(=O)c2cc(CC(C)C)n[nH]2)nn1	0.37%
Cc1cc(NCCNS(=O)(=O)c2cccc(Cl)c2)nc(C)n1	2.9%
O=C(c1[nH]nc(C2CC2)c1Cl)N1CCN(C2CC2)C(=O)C1	-4.81%
Cc1cc(C(=O)N2CCCC(N3CCCCCC3)C2)nn1C(C)(C)C (configuration not stated)	-4.4%
Cc1cnn(CCNC(C)c2nnc(-c3cccc(Cl)c3)o2)c1 (configuration not stated)	-1.41%
CN1CCC(N(C)c2ccccc2CNCc2ccco2)CC1	-9.05%
COCCN(Cc1ccccn1)C(=O)c1ccc(=O)n(C)c1	-16.8%
CCN(C)c1ccc(CNS(=O)(=O)CC2CCCO2)cc1F (configuration not stated)	11.9%
COc1cccc(N2CCN(CCC(=O)NC3CCCC3)CC2)c1	-5.93%

SMILES	cytotoxicity at 10 µM
Cn1ccnc1CN1CCC2(CC1)CC(N1CCCC1)c1ccccc12 (configuration not stated)	7.24%
Cn1cc(-c2cnc(-c3ccnn3C)nc2)cc1C(=O)NC1CC1	3.77%
CCOC(=O)c1coc(N2CCN(Cc3cc(C)cc(C)c3)C(=O)C2)n1	4.24%
COc1ccc(C(C(=O)O)N(C)CCN2CCCC2)cc1F (configuration not stated)	1.38%
O=C(CN1CCOC1=O)N1CCC2(CCc3ccccc32)CC1	-15.8%
CNC(=O)c1n[nH]c2c1C(c1cccc3[nH]ccc13)CC(=O)N2 (configuration not stated)	4.06%
Cn1c(=O)oc2ccc(NC(=O)N3CCSCC3)cc21	2.58%
C[C@H](c1ccc(Cl)cc1)n1c(C2CC2)n[nH]c1=O	9.33%
CCOCCC(=O)N(Cc1ccncc1)C(C)CC (configuration not stated)	9.99%
Cc1cc(NCCSc2nccn2C)n2nc(C)c(C)c2n1	9.75%
Cc1c(NCc2cccnc2)cccc1C(=O)N1CCC(N(C)C)C1 (configuration not stated)	14.1%
Cc1nc(C)n(CC(C)C(=O)N2CCCN(C3CCCC3)CC2)n1 (configuration not stated)	-0.103%
CCc1cc(NCCCOC2CCCC2)ncn1	-1.41%
CCNC(=O)[C@@H]1C[C@H](NC(=O)Cc2ccsc2)CN1Cc1ccc(C)o1	-11.8%
CN(CCO)Cc1nnc(C2CCN(C3CCCCC3)CC2)n1C	20.7%
CCn1ncc(Br)c1CN(C)S(=O)(=O)c1ccc(C)cc1	14.5%
NCc1cn(-c2ccccc2C(=O)NCc2ccccc2)cn1	3.32%
CNC(=O)c1ccc(C(=O)N2CCCCC2Cn2cc(C)cn2)cn1 (configuration not stated)	-3.54%
CCc1nnc2n1CCN(C(=O)c1cc(Cl)c[nH]1)C2	-6.1%
O=C(CCNC(=O)C1CCCC1)NCc1cccnc1-n1cncn1	-3.39%
O=C(NCCOc1ccc2c(c1)OCO2)C1CC(=O)N(CC2CC2)C1 (configuration not stated)	-6.63%

SMILES	cytotoxicity at 10 µM
CC(NC(=O)NCC1(c2ccccc2)CCC1)c1nncn1C (configuration not stated)	-10.4%
NC(=O)C1CN(C(=O)Nc2ccccc2SC(F)(F)F)CCO1 (configuration not stated)	-8.3%
CNS(=O)(=O)CCCN1CCCC1c1cc(C)on1 (configuration not stated)	-6.31%
Cc1cnn(CC2CCCN2C(=O)Cc2n[nH]c3ccccc23)c1 (configuration not stated)	-9.16%
O=C(Cn1cccnc1=O)NCCc1ccc2c(c1)OCCO2	4.96%
Cc1cnn(CC2CCCN2CC(=O)Nc2cc(C(C)(C)C)no2)c1 (configuration not stated)	-7.76%
CCc1ccsc1C(=O)N1CCN(CC(O)CC)CC1 (configuration not stated)	-4.25%
CCc1nccn1C1CCCN(C(=O)Cc2n[nH]c3ccccc23)C1 (configuration not stated)	-0.337%
Cc1noc(C)c1CN(C)CC1CCCN1c1cccnn1 (configuration not stated)	0.746%
COc1ccc(CN2CCc3ncnc(C4CCOC4)c3CC2)cc1 (configuration not stated)	-9.25%
O=S(=O)(C1CC1)N1CCC2(CCCN(Cc3ccccn3)C2)C1 (configuration not stated)	-0.336%
Cc1csc(NC(=O)c2cnc(C3CCNCC3)cn2)n1	-12.3%
CC(C)N(C)[C@@H]1CCN(Cc2nccs2)[C@H]1Cc1ccncc1	-2.75%
FC(F)Oc1ccc(CNCc2cc(Cl)c3c(c2)OCO3)cc1	2.63%
CN1CCc2c(c(COc3cncnc3)nn2CC2CC2)C1	8.61%
CNC(=O)[C@@H]1C[C@H]2CN(c3ncccn3)C[C@H]2N1C(C)C	9.72%
c1coc(CN2C[C@@H]3CCCO[C@@H]3[C@H](N3CCCC3)C2)c1	-2.02%
CCOCC1CN(C(=O)COc2ccccc2C)Cc2ncn(C)c21 (configuration not stated)	0.78%
CN(C)[C@@H]1CN(C(=O)Cc2cccs2)[C@@H]2CCCO[C@H]12	5.93%
